# Experimental data from ChEMBL document CHEMBL1147806, “Structure-activity relationship studies on UK-2A, a novel antifungal antibiotic from Streptomyces sp. 517-02. Part 5: Roles of the 9-membered dilactone-ring moiety in respiratory inhibition” (2006).
# Legend:
# Rhodotorula mucilaginosa = assay: Antifungal activity against Rhodotorula mucilaginosa IFO 0001; format: functional
# Outline: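 Compounds dissolved in DMF; MIC by serial 2-fold agar dilution on Sabouraud dextrose agar, read after 48 h cultivation at 25 °C.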
# Bos taurus = species: Bos taurus; assay: Respiratory inhibition in bovine heart submitochondrial particles; format: functional
# Outline: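 Bovine heart submitochondrial particles prepared by the Matsuno-Yagi and Hatefi method; uncoupler-stimulated respiration with 10 mM succinate as substrate, oxygen consumption followed by oxygen electrode at 25 °C.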
Structure (SMILES),MIC (Rhodotorula mucilaginosa),pI50 (Bos taurus)
CCCCCCOC(=O)CC[C@H](NC(=O)c1nccc(OC)c1O)C(=O)OCCCCCC,3.13 µg/mL,6
CCCCCOC(=O)CC[C@H](NC(=O)c1nccc(OC)c1O)C(=O)OCCCCC,12.5 µg/mL,–
CCCCCCOC(=O)CC[C@H](NC(=O)c1cccc(NC=O)c1O)C(=O)OCCCCCC,> 100 µg/mL,7.1
CCCCCCCCOC(=O)CC[C@H](NC(=O)c1nccc(OC)c1O)C(=O)OCCCCCCCC,> 100 µg/mL,5.7
CCCCCCCOC(=O)CC[C@H](NC(=O)c1nccc(OC)c1O)C(=O)OCCCCCCC,50 µg/mL,–
COc1ccnc(C(=O)N[C@H]2COC(=O)[C@H](Cc3ccccc3)[C@@H](OC(=O)C(C)C)[C@H](C)OC2=O)c1O,< 0.1 µg/mL,6
CCCC[C@H]1C(=O)O[C@H](C)[C@H](NC(=O)c2cccc(NC=O)c2O)C(=O)O[C@@H](C)[C@@H]1OC(=O)CC(C)C [ANTIMYCIN A3],0.39 µg/mL,7.4

# Further lines, with some results ahead:
MIC (Rhodotorula mucilaginosa),Structure (SMILES),pI50 (Bos taurus)
100 µg/mL,CCCCCCOC(=O)C[C@H](NC(=O)c1nccc(OC)c1O)C(=O)OCCCCCC,–
> 100 µg/mL,CCCCCCOC(=O)C[C@H](NC(=O)c1ccc(OC)c(OC)c1O)C(=O)OCCCCCC,4.9
100 µg/mL,CCCCCCOC(=O)C[C@H](NC(=O)c1cc(O)c(OC)c(OC)c1O)C(=O)OCCCCCC,5
100 µg/mL,CCCCCCOC(=O)CC[C@@H](NC(=O)c1nccc(OC)c1O)C(=O)OCCCCCC,–
